Screening results from PubChem.
Compounds with a hit are over-represented: about 1.9% of the library has one in this group of screens.
TAG inh – inhibitors of triacylglycerol accumulation, primary screen, cell-based, uHTS, fluorescence, H9c2; AID 651582, 2012; actives 0.66% (n = 230,000); H9c2 cells, Nile Red lipid (TAG) fluorescence; cells loaded with 200 µM oleic acid; inhibition, % at 12.5 µM;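 active = pattern-corrected inhibition of lipid staining of at least 50% with the nuclear-stain viability signal not falling by more than 50%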;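 also: 0% = DMSO wells and 100% = triacsin C control wells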
Hep lipid drop – inhibitors of hepatocyte lipid droplet formation, primary screen, imaging, high-throughput imaging, BODIPY stain; AML12 mouse hepatocytes, oleate lipid droplets; inhibition, % at 6.5 µM; actives 0.4% (n = 240,000);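 active = lipid droplet intensity inhibited by at least 50%, with more than 500 cells counted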
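Assay system: AML12 mouse liver cells | Compound dosing: One dose, 6.5 µM compound | Read-out basis: Droplet intensity reduction, % inhibition | Measured by: Fluorescence imaging, 20x objective, two fields per well | Schedule: Overnight treatment with compound plus oleate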
APP transl inh – inhibitors of APP translation via 5'UTR reporter, primary screen, APP 5'UTR luciferase, SH-SY5Y cells | SH-SY5Y APP 5'UTR-luciferase reporter, luminescence | inhibition, % at 2 µM | actives 0.82% (n = 190,000);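 active = inhibition above a set limit, derived from the sample mean plus 3 SD, cut at about 45% in these data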
aSyn 5UTR inh – MLPCN primary screen, SNCA 5' untranslated region; alpha-synuclein 5'UTR reporter, inhibitor activity; inhibition, % (tested at 7.5 µM); actives 0.82% (n = 300,000); AID 1813, 2009; in the data active = inhibition above about 60%;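 also: H4 neuroglioblastoma cells stably carrying SNCA 5'UTR luciferase fusion; 0% = DMSO wells and 100% = positive control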
697 NFkB inh – inhibitors of PMA/ionomycin-induced NF-kB reporter, 697 cells, primary screen, B-cell NF-kB inhibitor project, cell-based, luminescence, uHTS; inhibition, % at 4 µM; 697 B-cell NF-kB luciferase reporter, 16 h; actives 0.33% (n = 330,000); in the data active = inhibition above about 35%
Jurkat NFkB inh – inhibitors of induced NF-kB luciferase reporter, primary screen, TCR NF-kB activation inhibitor project, cell-based, luminescence, uHTS; Jurkat, PMA/ionomycin-induced NF-kB luciferase reporter; inhibition, % at 4 µM; actives 0.53% (n = 330,000); in the data active = inhibition above about 50%
Active calls of the source: *.

Results for CCC(C)[C@H](NC(=O)Nc1ccc(C)cc1C)C(=O)O (stereo partly specified) ?
TAG inh: -0.6; Hep lipid drop: 3.0; aSyn 5UTR inh: 7.2; 697 NFkB inh: 22.5; Jurkat NFkB inh: 7.4

How did COc1ccc(C(=O)Nn2c(SCC(=O)NCc3ccco3)nc3ccccc3c2=O)cc1 do in these assays?
TAG inh: -2.0; Hep lipid drop: 4.2; APP transl inh: -76.7; aSyn 5UTR inh: 81.4*; 697 NFkB inh: -98.3; Jurkat NFkB inh: -23.0

Results for O=c1[nH]c(=S)[nH]c(O)c1N=Nc1ccc(-c2ccccc2)cc1[N+](=O)[O-] ?
Hep lipid drop: -34.7; APP transl inh: -13.6; aSyn 5UTR inh: -14.1

What do the screens show for `CCOc1cc(C(=S)N2CCOCC2)cc(Br)c1OS(=O)(=O)c1ccccc1`?
Hep lipid drop: -52.3; aSyn 5UTR inh: 14.6; 697 NFkB inh: -10.0; Jurkat NFkB inh: -13.2

What do the screens show for `COc1ccc(CCn2c(N3CCN(C)CC3)nc3c2c(=O)[nH]c(=O)n3C)cc1`?
APP transl inh: 3.4; aSyn 5UTR inh: -3.9; 697 NFkB inh: 3.5; Jurkat NFkB inh: 5.9

How did COc1ccc(C(=O)C2CCN(C(=O)Nc3ccccc3C)CC2)cc1 do in these assays?
Hep lipid drop: 15.8; aSyn 5UTR inh: 19.9; 697 NFkB inh: 9.3; Jurkat NFkB inh: 14.8

Results for O=S(=O)(NC1CCCCC1)c1ccc(N2CCOCC2)nc1 ?
TAG inh: 1.7; aSyn 5UTR inh: -12.9; 697 NFkB inh: -11.6; Jurkat NFkB inh: -8.7

How did O=C1NC(Cc2ccc(O)cc2)c2nc3ccc(F)cc3c(=O)n2-c2ncccc21 (stereo unspecified) do in these assays?
TAG inh: 3.7

Results for Cc1noc(C)c1S(=O)(=O)N(C)C[C@@H]1OCc2cnnn2CCCC(=O)N([C@@H](C)CO)C[C@H]1C ?
TAG inh: -3.1

What do the screens show for `CCN1CCN(Cc2ccc(NC(=O)c3ccc(C)c(NC(=O)c4c[nH]c5cc(C(F)(F)F)ccc5c4=O)c3)cc2C(F)(F)F)CC1`?
TAG inh: 138.9*; Hep lipid drop: 3.7; aSyn 5UTR inh: 112.6*; 697 NFkB inh: 7.7; Jurkat NFkB inh: -23.1

What do the screens show for `Cc1ccc(Sc2c(CO)c(-c3ccccc3)nn2C)cc1`?
Hep lipid drop: inconclusive; APP transl inh: 95.0*; aSyn 5UTR inh: -86.4; 697 NFkB inh: -52.4; Jurkat NFkB inh: 39.0

How did C[C@H]1CN([C@@H](C)CO)C(=O)Cc2cc(NC(=O)CCC(F)(F)F)ccc2O[C@H]1CN(C)S(=O)(=O)c1ccc(F)cc1 do in these assays?
697 NFkB inh: 11.7; Jurkat NFkB inh: -7.5

Results for COc1ccc2[nH]c3c(c2c1)CCN1C(=O)C(CC(=O)NCCN2CCOCC2)C[C@H](C(=O)N2CCCCC2)[C@@]31CCc1ccccc1 (stereo partly specified) ?
TAG inh: 3.1; 697 NFkB inh: -9.6

How did Oc1cc(Nc2ccccc2)cc2cccnc12 do in these assays?
TAG inh: 5.1; 697 NFkB inh: 0.1; Jurkat NFkB inh: 3.7

What do the screens show for `O=C(CCc1ccccc1)NNC(=S)NC(=O)c1ccccc1`?
APP transl inh: -12.4; aSyn 5UTR inh: -0.7; 697 NFkB inh: 3.1; Jurkat NFkB inh: 11.1

How did CCOc1c(Cl)cc(CNc2ccc(N3CCCC3)cc2)cc1OC do in these assays?
TAG inh: 60.1*; Hep lipid drop: -22.7; APP transl inh: -27.6; aSyn 5UTR inh: -32.9

Results for CCC(C)Oc1cc(-c2ccnc(Nc3cccc(Cl)c3)n2)ccn1 (stereo unspecified) ?
TAG inh: -10.3; Hep lipid drop: -9.6; aSyn 5UTR inh: -26.9; 697 NFkB inh: -53.8; Jurkat NFkB inh: 26.9

How did CC(C1SC(=S)NC1=O)C1SC(=S)NC1=O (stereo unspecified) do in these assays?
TAG inh: 2.0

Results for O=C(N/N=C(\c1ccccc1)c1ccccn1)c1cccc([N+](=O)[O-])c1 ?
TAG inh: 54.7*; Hep lipid drop: -29.8; APP transl inh: 85.2*; aSyn 5UTR inh: 99.0*; 697 NFkB inh: 8.2; Jurkat NFkB inh: 47.8

What do the screens show for `COc1cccc(OCCNC(=O)c2cccc(OC)c2)c1`?
Hep lipid drop: 14.8; APP transl inh: 45.0*; aSyn 5UTR inh: 21.1; 697 NFkB inh: 10.1; Jurkat NFkB inh: -2.1

Results for c1coc(CNc2nc(-c3cccs3)cs2)c1 ?
TAG inh: -3.2; Hep lipid drop: 3.0; APP transl inh: -39.6; aSyn 5UTR inh: 107.4*; 697 NFkB inh: 0.8; Jurkat NFkB inh: -1.7

What do the screens show for `O=C(O)c1cccc(NC(=S)NC(=O)c2ccncc2)c1`?
TAG inh: -22.7; Hep lipid drop: -5.5; APP transl inh: 59.7*; aSyn 5UTR inh: -6.7; 697 NFkB inh: 7.0; Jurkat NFkB inh: 15.8

Results for COC(=O)c1cc(C(=O)NCc2ccc3c(c2)OCO3)cc([N+](=O)[O-])c1 ?
Hep lipid drop: -10.5; aSyn 5UTR inh: -11.1; 697 NFkB inh: 8.4; Jurkat NFkB inh: 7.0

What do the screens show for `O=C(Cc1cccc(NC(=O)C2CCCN(C(=O)C3CCCC3)C2)c1)Nc1ccc(C(=O)N2CCOCC2)cc1` (stereo unspecified)?
TAG inh: 32.8

What do the screens show for `O=C(N/N=C/C=C/c1ccccc1)c1n[nH]c2c1CCC2`?
Hep lipid drop: -110.3; APP transl inh: 60.5*; aSyn 5UTR inh: 70.2*; 697 NFkB inh: -24.2; Jurkat NFkB inh: 35.6

Results for O=S(=O)(c1ccc(F)cc1)c1snnc1-c1ccccc1 ?
TAG inh: -7.5; Hep lipid drop: -22.4; APP transl inh: 92.7*; aSyn 5UTR inh: -75.5

How did CCCN1CNC(=S)N(c2ccc(C(=O)OCC)cc2)C1 do in these assays?
Hep lipid drop: -14.7; APP transl inh: -25.3; aSyn 5UTR inh: -2.3; 697 NFkB inh: -23.1; Jurkat NFkB inh: -4.2

What do the screens show for `O=C(CSc1n[nH]c(-c2ccccn2)n1)Nc1cccc(Cl)c1`?
TAG inh: 11.9; Hep lipid drop: -1.9; aSyn 5UTR inh: 86.4*; 697 NFkB inh: 8.9; Jurkat NFkB inh: -0.7

How did c1ccc(CCNc2ccnc3cc4ccccc4cc23)cc1 do in these assays?
TAG inh: 103.7*; Hep lipid drop: -8.5; APP transl inh: 22.1; aSyn 5UTR inh: 116.7*
